RBBP9 inhibitor = human RBBP9 inhibitors, primary screen, biochemical, fluorescence polarization, FP-Rh probe, HTS; Serine hydrolase RBBP9 (Homo sapiens), O75884; recombinant RBBP9; inhibition, % at 7.94 µM; 220,000 compounds, 0.2% hits;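 active means inhibition above the campaign mean of all tested compounds plus 3 SD, cut at about 14% in these data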
Target sequence (O75884 whole entry, looked up): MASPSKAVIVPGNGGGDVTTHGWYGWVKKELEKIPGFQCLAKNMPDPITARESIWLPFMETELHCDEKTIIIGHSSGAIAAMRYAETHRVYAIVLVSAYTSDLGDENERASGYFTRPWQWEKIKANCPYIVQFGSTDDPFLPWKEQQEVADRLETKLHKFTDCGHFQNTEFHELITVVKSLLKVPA
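Measured by – fluorescence polarization · Test system – RBBP9 protein · Input – 2.5 µM RBBP9 dispensing solution, before mixing · Measure – percent inhibition from mP, scaled between DMSO and no-protein wells · Benchmarks – DMSO-treated enzyme wells and wells lacking RBBP9 · Times – preincubation 30 min plus labeling 45 min at 25 °C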
PAFAH2 FP inh = PAFAH2 enzyme inhibitors, primary screen, biochemical, fluorescence polarization, human. inhibition, % at 3.39 µM. 340,000 compounds, 0.99% hits. Platelet-activating factor acetylhydrolase 2, cytoplasmic (Homo sapiens), Q99487. recombinant PAFAH2, FP-rhodamine activity probe;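 active means inhibition above the mean over all tested compounds plus 3 SD, cut at about 30% in these data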;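 further: inhibitors block probe labeling of enzyme so polarization drops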
PAFAH1B2 inh = PAFAH1B2 enzyme inhibitors, primary screen, biochemical, fluorescence polarization, human; Platelet-activating factor acetylhydrolase IB subunit alpha2 (Homo sapiens), P68402; recombinant PAFAH1B2, FP-rhodamine activity probe; inhibition, % at 3.39 µM; 340,000 compounds, 1.2% hits; AID 492953, 2010;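 active means inhibition above the mean of all tested compounds plus 3 SD, cut at about 24% in these data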
pPAFAH inh = pPAFAH enzyme inhibitors, primary screen, biochemical, fluorescence polarization, human; recombinant pPAFAH, FP-rhodamine probe fluorescence polarization; Platelet-activating factor acetylhydrolase (Homo sapiens), Q13093; inhibition, % at 3.39 µM; 330,000 compounds, 1.5% hits;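 active means inhibition above the mean inhibition across the screen plus 3 SD, cut at about 25% in these data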;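 further: inhibitors block binding of the rhodamine activity-based probe so polarization drops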
Target sequence (Q13093 whole entry, looked up): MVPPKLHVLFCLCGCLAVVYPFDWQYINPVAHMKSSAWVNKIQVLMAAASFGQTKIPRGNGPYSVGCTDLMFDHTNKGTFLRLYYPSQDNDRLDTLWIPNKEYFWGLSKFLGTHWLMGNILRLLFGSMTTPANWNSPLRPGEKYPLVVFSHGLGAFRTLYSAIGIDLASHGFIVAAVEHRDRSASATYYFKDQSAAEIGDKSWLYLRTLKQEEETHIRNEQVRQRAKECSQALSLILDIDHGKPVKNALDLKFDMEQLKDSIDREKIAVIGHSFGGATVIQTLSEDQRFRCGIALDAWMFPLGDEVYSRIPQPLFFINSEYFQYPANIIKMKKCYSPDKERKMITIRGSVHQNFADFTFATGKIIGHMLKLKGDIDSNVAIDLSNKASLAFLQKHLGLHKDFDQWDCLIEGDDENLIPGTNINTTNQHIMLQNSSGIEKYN
PAFAH1B3 inh = PAFAH1B3 enzyme inhibitors, primary screen, biochemical, fluorescence polarization, human; inhibition, % at 3.39 µM; 340,000 compounds, 0.28% hits; AID 492972, 2010; recombinant PAFAH1B3, FP-rhodamine probe;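 active means inhibition above the screen-wide average of all tested compounds plus 3 SD, cut at about 25% in these data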
PAFAH2 confirm = PAFAH2 enzyme inhibitors, confirmation, biochemical, fluorescence polarization, human; shares compounds with PAFAH2 FP inh; AID 493030, 2011; 2,300 compounds, 65% hits; recombinant PAFAH2, FP-rhodamine activity probe; inhibition, % at 3.39 µM;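 active means mean inhibition over three repeats above a set limit taken from the earlier primary screen, cut at about 30% in these data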;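 further: inhibitor blocks binding of rhodamine activity probe so polarization falls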
Numbers stand for hits; - = inactive; . = no result given. Sampled rows, rich in hits. Any-hit rate of the full collection: about 2.7%.

SMILES | RBBP9 inhibitor | PAFAH2 FP inh | PAFAH1B2 inh | pPAFAH inh | PAFAH1B3 inh | PAFAH2 confirm
COC(=O)Nc1nc(C)c(C(=O)c2ccccc2)s1 | - | - | - | - | - | .
Cc1ccc(C(=O)OCC(=O)NC(C)c2ccccc2)cc1C (stereo not given) | . | 74.7 | - | - | - | 62.6
CCOc1ccc(NS(=O)(=O)c2ccc3c(c2)n(C)c(=O)n3C)cc1 | . | - | - | - | - | .
Cc1nc(C)c(C(=O)OCC(=O)NCCc2ccc(F)cc2)s1 | . | 31 | - | . | - | -
Cc1ccc(C(=O)OCC(=O)NC2CC2)s1 | . | 70 | - | - | - | 55
Cc1cccc2cc3c(N)c(C#N)sc3nc12 | - | - | - | - | - | .
Cc1ccc(C(=O)OCc2nnc(-c3ccccc3)o2)o1 | - | 43.6 | - | - | - | 33.4
Nc1ccccc1-c1nc2ccccc2c(=O)o1 | . | 30 | - | - | - | -
O=C(COC(=O)c1ccccc1Cl)NCCC1=CCCCC1 | - | - | - | - | - | .
COc1cccc(NC(=O)COC(=O)C2CCCCC2)c1 | . | 82 | - | - | - | 63
CC(C)CNC(=O)COC(=O)c1ccccc1SCC(=O)NCC(C)C | - | 44.4 | - | - | - | 32.0
C=CCOc1ccc(/C=C/C(=O)OCC(=O)NCCCc2ccccc2)cc1 | . | - | - | - | - | .
CCn1c(SCc2c(Cl)cccc2Cl)nnc1-c1nn(-c2ccccc2)ccc1=O | - | 49 | - | - | - | -
CN(C)S(=O)(=O)c1cccc(C(=O)N=C2N=C3C=CC(Cl)=CN3Cc3ccccc32)c1 | - | - | - | - | - | .
COc1ccc(C(=O)CSc2nc3c(c(=O)n(C)c(=O)n3C)n2C)cc1 | - | . | . | - | . | .
Cc1ccc(C)c(Sc2ccc(NC(=O)CCN3C(=O)NC4(CCCC4)C3=O)cc2)c1 | . | 49.5 | - | - | - | 53.9
CC(C)(C)C(=O)O/N=C1\CCS(=O)(=O)c2sccc21 | - | 41 | - | - | - | 34
COCCn1c(SCC(=O)c2ccc(F)cc2)nnc1C(C)C | - | - | - | - | - | .
COc1ccc(C2(CNS(=O)(=O)c3ccccc3)CCOCC2)cc1 | - | - | - | - | - | .
CC(CCc1ccccc1)NC(=O)COC(=O)c1ccc(NC(=O)CC#N)cc1 (stereo not given) | . | 54 | - | - | - | 51
CC1CCC(NC(=O)COC(=O)C2CC3CCCC(C2)C3=O)CC1 (stereo not given) | . | 62 | - | - | - | 48
CC(=O)c1cccc(NC(=O)COC(=O)c2n[nH]c3ccccc23)c1 | - | 46.9 | - | - | - | 38.7
O=C(NCc1ccco1)C1CCCN1C(=O)Nc1ccc(Cl)cc1 (stereo not given) | - | - | - | - | - | .
COc1cccc(/C=C/C(=O)OCC(=O)NC2CCCCCCC2)c1 | . | 96 | - | - | - | 82
Cc1ccc(Cl)cc1NC(=O)COC(=O)CCN1C(=O)C2CC=CCC2C1=O (stereo not given) | . | - | - | - | - | .
SMILES | RBBP9 inhibitor | PAFAH2 FP inh | PAFAH1B2 inh | pPAFAH inh | PAFAH1B3 inh | PAFAH2 confirm
Cc1ccc(C(=O)O/N=C(\c2ccccc2)c2cccnc2)cc1 | - | 72.6 | - | - | - | 80.5
O=C(COC(=O)CC1CC2CCC1C2)Nc1ccc(Cl)c(S(=O)(=O)N2CCOCC2)c1 (stereo not given) | . | 69 | - | - | - | 59
Cc1ccc(NC(=O)COC(=O)c2ccc3c(c2)OCO3)cc1S(=O)(=O)N1CCCCC1 | - | 69.0 | - | - | - | 63.0
c1ccc(C2[C@H]3CN(CC4CCCCC4)[C@H](c4ccccc4)C34CC2(c2cccnc2)C4)cc1 (stereo not given in full) | . | 55.7 | - | - | - | -
CCCCNC(=O)c1onc(CSc2cc(C)cc(C)c2)c1C(=O)NCCCC | . | - | - | - | - | .
O=C(COC(=O)c1cccs1)NCCC1=CCCCC1 | - | 55 | - | - | - | 41
COc1cc(C(c2c(O)cc(C)[nH]c2=O)c2c(O)cc(C)[nH]c2=O)ccc1O | . | - | - | . | - | .
O=C(Nc1cc(S(=O)(=O)N2CCOCC2)ccc1O)c1ccco1 | - | 57 | - | - | - | 44
CC(CCc1ccccc1)NC(=O)COC(=O)c1cccc(N(C)C)c1 (stereo not given) | . | 58 | - | - | - | 36
CCOc1ncccc1C(=O)OCC(=O)c1ccc(Br)s1 | . | 50.3 | - | - | - | 35.2
Cc1noc(C)c1C(=O)NC(Cc1c[nH]c2ccccc12)C(=O)O (stereo not given) | . | - | - | - | - | .
O=C(Nc1ccc(NS(=O)(=O)c2ccccc2)cc1)c1ccc(Cl)cc1 | . | - | - | - | - | .
CC(=O)C(Cc1ccccc1)NC(=O)COC(=O)c1cccc(C)c1[N+](=O)[O-] (stereo not given) | . | 35.5 | - | - | - | -
C=CCN(c1ccccc1)S(=O)(=O)c1ccc(Cl)c(C(=O)OCC(=O)N(C)C2CCS(=O)(=O)C2)c1 (stereo not given) | - | - | - | - | - | .
COc1cccc(S(=O)(=O)Nc2ccc(C(=O)N3CCCCCC3)cc2)c1 | - | - | - | - | - | .
CN(C)Cc1c(C(=O)N/N=C/CCc2ccccc2)nnn1-c1nonc1N | . | - | - | - | - | .
Cc1ccc(N=C(NOC(=O)c2ccccc2)c2nonc2N)c(C)c1 | - | 67.8 | - | - | - | 67.3
O=C(COC(=O)CCc1ccccc1)Nc1cc(S(=O)(=O)N2CCOCC2)ccc1N1CCCC1 | - | - | - | - | - | .
O=C(COC(=O)C1C2CC3OC(=O)C1C3C2)Nc1ccc(Br)cc1 (stereo not given) | . | 79 | - | - | - | 71
CC(=O)Nc1ccc(S(=O)(=O)NNC(=O)COc2cc(C)ccc2C(C)C)cc1 | - | - | - | - | - | .
c1ccc(C2[C@H]3CN(CC4CCCCC4)[C@H](c4ccccc4)C34CC2(c2ccccc2)C4)cc1 (stereo not given in full) | . | - | - | - | - | .
O=C(COC(=O)c1ccc2c(c1)OCCO2)NCCc1ccc(F)cc1 | . | 68 | - | - | - | 54
CC(=O)Nc1ccc(C(=O)OCC(=O)NC(=O)NC2CCCCC2)cc1 | - | 53 | - | - | - | 39
COc1ccc(CCNC(=O)COC(=O)/C=C/c2ccc(OC)c(OC)c2)cc1 | - | 39 | - | - | - | -
Cn1nnc(NC(=O)CSc2nnnn2-c2ccc(F)cc2)n1 | - | - | - | - | - | .
CN(CC(=O)Nc1ccc(N2CCOCC2)cc1)C(=O)c1cccc(Cl)c1Cl | . | - | - | - | - | .
Cn1cnnc1SCc1ccccc1 | - | - | - | - | - | .
COc1ccc(Cl)cc1-c1nc(SCC(=O)NC2CC2)n[nH]1 | - | - | - | - | - | .

High-throughput results from PubChem.
